Here are results for 3 molecules from ChEMBL document CHEMBL2177085 (J Med Chem, 2012).

Each structure is given as a SMILES string.

Test [1] deals with HT-29. As to the kind of experiment: Cytotoxic activity against human HT-29 cells assessed as cell viability at 2.6 uM incubated for 3 days by MTT assay. Particulars: HT-29, 72 h, read-out: Activity. The class given is functional. The method, boiled down: (§1)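 MTT viability: exponentially growing cells, 10 000 viable cells/well in RPMI plated overnight, then exposed to test compounds for 3 days (HT-29, Molm-14) or 5 days (Mkn-45) at 37 °C, 5% CO2. MTT added for 4 h, then SDS/HCl solubilization overnight and absorbance read at 562 nm. Viability is expressed relative to untreated cells (100%). Triplicate.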

The subject of test [2] is MKN-45. Kind of test: Induction of apoptosis in human MKN45 assessed as accumulation at subG1 phase at 5 uM incubated for 7 days by flow cytometry (reference value: 10.9 +/- 3.2%). In kind it is functional.
The test system of test [3] is MKN-45. As to the kind of experiment: Induction of apoptosis in human MKN45 assessed as accumulation at subG1 phase at 15 uM incubated for 7 days by flow cytometry (reference value: 10.9 +/- 3.2%). The class given is functional.
Test [4] in a line: Inhibition of angiogenesis in chick embryo model assessed as reduction in vessel growth at 26 nM incubated for 24 hrs. The class given is functional, Gallus gallus. The method in brief:
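White leghorn eggs incubated at 37.5 °C, 62% humidity. At 70 h, albumen removed and shell windowed. From 75 h, 15 agarose pellets (from a 26 mM DMSO stock in 2% agarose; final concentration 26 nM) placed on the area vasculosa.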

Test [5] has as its system MKN-45. Kind of test: Cytotoxic activity against human MKN45 cells assessed as cell viability at 5 uM incubated for 5 days by MTT assay. In kind it is functional. As to conditions: MKN-45, 120 h, read-out: Activity. The method in brief: as §1
Test [6] has as its system HT-29. Kind of test: Cytotoxic activity against human HT-29 cells assessed as cell viability at 52 uM incubated for 3 days by MTT assay. The class given is functional. As to conditions: HT-29, 72 h, read-out: Activity. The method in brief:
as §1

The test system of test [7] is MKN-45. As to the kind of experiment: Cytotoxic activity against human MKN45 cells assessed as cell viability at 10 uM incubated for 5 days by MTT assay. As to conditions: MKN-45, 120 h, read-out: Activity. The class given is functional. The method in brief:
as §1

The test system of test [8] is MKN-45. As to the kind of experiment: Cytotoxic activity against human MKN45 cells assessed as cell viability at 0.5 uM incubated for 5 days by MTT assay. In kind it is functional. As to conditions: MKN-45, 120 h, read-out: Activity. The method, boiled down: as §1
Test [9] relates to MKN-45. Kind of test: Cytotoxic activity against human MKN45 cells assessed as cell viability at 20 uM incubated for 5 days by MTT assay. In kind it is functional. Particulars: MKN-45, 120 h, read-out: Activity. The method, boiled down:
as §1

Test [10] concerns HT-29. Kind of test: Cytotoxic activity against human HT-29 cells assessed as cell viability at 7.9 uM incubated for 3 days by MTT assay. The class given is functional. Particulars: HT-29, 72 h, read-out: Activity. The method, boiled down:
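HT-29 cells in exponential growth were seeded at 10 000 viable cells per well in RPMI and left overnight. They were then exposed to compound for 3 days at 37 °C under 5% CO₂. MTT was added for 4 h, followed by overnight solubilisation in 10% SDS/0.01 M HCl and absorbance at 562 nm. Viability is expressed as % of untreated cells (100%), in triplicate.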

The test system of test [11] is MKN-45. As to the kind of experiment: Cytotoxic activity against human MKN45 cells assessed as cell viability at 1 uM incubated for 5 days by MTT assay. Particulars: MKN-45, 120 h, read-out: Activity. The class given is functional. The method in brief: as §1
Test [12] relates to HT-29. Kind of test: Cytotoxic activity against human HT-29 cells assessed as cell viability at 26 uM incubated for 3 days by MTT assay. The class given is functional. Particulars: HT-29, 72 h, read-out: Activity. The method in brief: as §1
Test [13] concerns MKN-45. As to the kind of experiment: Induction of apoptosis in human MKN45 assessed as accumulation at subG1 phase at 20 uM incubated for 7 days by flow cytometry (reference value: 10.9 +/- 3.2%). The class given is functional.
In test [14] the test system is MKN-45. Kind of test: Induction of apoptosis in human MKN45 assessed as accumulation at subG1 phase at 1 uM incubated for 7 days by flow cytometry (reference value: 10.9 +/- 3.2%). The class given is functional.
Test [15] deals with MKN-45. As to the kind of experiment: Cytotoxic activity against human MKN45 cells assessed as cell viability at 50 uM incubated for 5 days by MTT assay. In kind it is functional. As to conditions: MKN-45, 120 h, read-out: Activity. The method, boiled down:
as §1

In test [16] the test system is MKN-45. Kind of test: Induction of apoptosis in human MKN45 assessed as accumulation at subG1 phase at 10 uM incubated for 7 days by flow cytometry (reference value: 10.9 +/- 3.2%). The class given is functional.
Test [17] deals with HT-29. Kind of test: Induction of apoptosis in human HT-29 assessed as accumulation at subG1 phase at 1.18 uM incubated for 7 days by flow cytometry (reference value: 3.4 +/- 0.9%). The class given is functional. The method in brief: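 HT-29 cells, 1.5 × 10⁵ per well, plated overnight, then exposed for 7 days to irinotecan at 1.18 μM, alone or with 7.9 μM test compound. Cells were trypsinized and stained for 1 h at 4 °C in PI buffer (sodium citrate, Triton X-100, PI). Sub-G1 fraction measured by flow cytometry (Nicoletti method). Drug-free control used as baseline. Triplicate.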

Turning to `COc1cc(OC)cc(C2=C(c3c[nH]c4ncccc34)C(=O)NC2=O)c1`, the viability at 2.6 µM in test [1] came out at 54.3%. Moreover, the Activity in test [2] is 24.8%; in [3], 45.8%; in test [13], 55.7%; in test [14] it was 12.7%; in test [16], 31.8%. Moreover, the “inhibition (INH)” value in [4] is given as 25%. In test [5], the viability at 5 µM amounted to 60.4%. Besides, the viability at 52 µM in test [6] turned out to be 40.5%. The viability at 10 µM in test [7] stood at 57%. For the same molecule, the viability at 0.5 µM in test [8] was 118%. Moreover, the viability at 20 µM in test [9] was 62.1%. The viability at 7.9 µM in test [10] was 49.2%. Moreover, in test [11], the viability at 1 µM was determined as 118%. Also, in [12], the viability at 26 µM worked out at 43%. Besides, in test [15], the viability at 50 µM was determined as 59.4%.

With `COc1ccccc1C1=C(c2c[nH]c3ncccc23)C(=O)NC1=O`, in test [4], the “inhibition (INH)” value worked out at 30%.

For `CCc1c2c(nc3ccc(OC(=O)N4CCC(N5CCCCC5)CC4)cc13)-c1cc3c(c(=O)n1C2)COC(=O)[C@]3(O)CC` [IRINOTECAN], the Activity in test [17] is 18.3%.
